Values joined by “and” are separate entries in the source; they are usually repeats but may differ in a detail not shown here. Identical values can stand only once.
Tested on: Fibroblast
Experiment: Multiplex assay against human fibroblast
Type: toxicity, cell-based
Outline: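 With compound added, live cells were imaged on a CQ1 microscope at 37°C and 5% CO2; staining with Hoechst33342, BioTracker Green Microtubule Cytoskeleton Dye, MitoTracker Red and Annexin V Alexa Fluor 680 had been done at seeding. The CellPathfinder machine-learning gating scheme split cells into Hoechst high-intensity objects or normal cells, normal cells into healthy, pyknosed or fragmented nuclei, and pyknosed cells into mitotic or apoptotic. The tubulin, mitochondrial-mass and membrane-permeability phenotypes are per cents of healthy-nucleus cells.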

[1] = 12 h, 1 µM, compound concentration 1 uM
[2] = 12 h, 10 µM, compound concentration 10 uM
[3] = 24 h, 1 µM, compound concentration 1 uM
[4] = 24 h, 10 µM, compound concentration 10 uM
[5] = 48 h, 1 µM, compound concentration 1 uM
[6] = 48 h, 10 µM, compound concentration 10 uM

O=C(Nc1ccccc1Br)N[C@@H]1CCN(c2ccc(C(F)(F)F)cn2)C1 [SB-705498]
Population Apoptotic (%) [1]: 20% and 15.79%
Population Healthy Nuclei (%) [1]: 43.71% and 74.07%
Population Hoechst High Intensity Objects (%) [1]: 0%
Population Membrane Permeable-Phenotype (%) [1]: 3.03% and 0%
Population Mitochondria Different-Phenotype (%) [1]: 12.12% and 8.57%
Population Mitotic Cells (%) [1]: 80% and 84.21%
Population Normal (%) [1]: 100%
Population Pyknosed Nuclei (%) [1]: 29.8% and 20.11%
Population Tubulin-Different-Phenotype (%) [1]: 33.33% and 14.29%
Total Cell Count [1]: 151 and 189
Population Apoptotic (%) [2]: 10.94% and 22.22%
Population Fragmented Nuclei (%) [2]: 10.95% and 8.47%
Population Healthy Nuclei (%) [2]: 57.21% and 76.27%
Population Hoechst High Intensity Objects (%) [2]: 0%
Population Membrane Permeable-Phenotype (%) [2]: 3.48% and 7.41%
Population Mitochondria Different-Phenotype (%) [2]: 15.65% and 15.56%
Population Mitotic Cells (%) [2]: 89.06% and 77.78%
Population Normal (%) [2]: 100%
Population Pyknosed Nuclei (%) [2]: 31.84% and 15.25%
Population Tubulin-Different-Phenotype (%) [2]: 15.65% and 42.22%
Total Cell Count [2]: 201 and 177
Population Apoptotic (%) [3]: 15.62% and 20%
Population Healthy Nuclei (%) [3]: 57.14% and 83%
Population Hoechst High Intensity Objects (%) [3]: 0%
Population Membrane Permeable-Phenotype (%) [3]: 3.12% and 1.81%
Population Mitochondria Different-Phenotype (%) [3]: 11.46% and 8.43%
Population Mitotic Cells (%) [3]: 84.38% and 80%
Population Normal (%) [3]: 100%
Population Pyknosed Nuclei (%) [3]: 19.05% and 12.5%
Population Tubulin-Different-Phenotype (%) [3]: 30.21% and 13.86%
Total Cell Count [3]: 168 and 200
Population Apoptotic (%) [4]: 18.03% and 12%
Population Fragmented Nuclei (%) [4]: 9.01% and 6.59%
Population Healthy Nuclei (%) [4]: 64.81% and 78.44%
Population Hoechst High Intensity Objects (%) [4]: 0%
Population Membrane Permeable-Phenotype (%) [4]: 5.3% and 5.34%
Population Mitochondria Different-Phenotype (%) [4]: 9.93% and 20.61%
Population Mitotic Cells (%) [4]: 81.97% and 88%
Population Normal (%) [4]: 100%
Population Pyknosed Nuclei (%) [4]: 26.18% and 14.97%
Population Tubulin-Different-Phenotype (%) [4]: 29.8% and 41.98%
Total Cell Count [4]: 233 and 167
Population Apoptotic (%) [5]: 25% and 18.18%
Population Fragmented Nuclei (%) [5]: 16.97% and 7.55%
Population Healthy Nuclei (%) [5]: 73.33% and 87.26%
Population Hoechst High Intensity Objects (%) [5]: 0%
Population Membrane Permeable-Phenotype (%) [5]: 3.31% and 0.54%
Population Mitochondria Different-Phenotype (%) [5]: 12.4% and 3.24%
Population Mitotic Cells (%) [5]: 75% and 81.82%
Population Normal (%) [5]: 100%
Population Pyknosed Nuclei (%) [5]: 9.7% and 5.19%
Population Tubulin-Different-Phenotype (%) [5]: 12.4% and 13.51%
Total Cell Count [5]: 165 and 212
Population Apoptotic (%) [6]: 31.25% and 21.43%
Population Fragmented Nuclei (%) [6]: 9.02% and 8.28%
Population Healthy Nuclei (%) [6]: 84.43% and 83.43%
Population Hoechst High Intensity Objects (%) [6]: 0%
Population Membrane Permeable-Phenotype (%) [6]: 1.46% and 9.93%
Population Mitochondria Different-Phenotype (%) [6]: 12.62% and 5.67%
Population Mitotic Cells (%) [6]: 68.75% and 78.57%
Population Normal (%) [6]: 100%
Population Pyknosed Nuclei (%) [6]: 6.56% and 8.28%
Population Tubulin-Different-Phenotype (%) [6]: 17.48% and 42.55%
Total Cell Count [6]: 244 and 169

CC(C)CC(=O)Nc1cncc(-c2ccc3[nH]nc(-c4nc5c(-c6cccc(F)c6)cncc5[nH]4)c3c2)c1 [LORECIVIVINT]
Population Fragmented Nuclei (%) [1]: 12.2% and 10.34%
Population Healthy Nuclei (%) [1]: 60.98% and 74.14%
Population Hoechst High Intensity Objects (%) [1]: 0%
Population Membrane Permeable-Phenotype (%) [1]: 6% and 10.08%
Population Mitochondria Different-Phenotype (%) [1]: 10% and 9.3%
Population Mitotic Cells (%) [1]: 95.45% and 62.96%
Population Normal (%) [1]: 100%
Population Pyknosed Nuclei (%) [1]: 26.83% and 15.52%
Population Tubulin-Different-Phenotype (%) [1]: 36% and 44.19%
Total Cell Count [1]: 164 and 174
Population Apoptotic (%) [2]: 37.84% and 20.2%
Population Fragmented Nuclei (%) [2]: 10.38% and 7.03%
Population Healthy Nuclei (%) [2]: 64.01% and 61.34%
Population Hoechst High Intensity Objects (%) [2]: 0%
Population Membrane Permeable-Phenotype (%) [2]: 14.59% and 9.38%
Population Mitochondria Different-Phenotype (%) [2]: 4.86% and 2.08%
Population Mitotic Cells (%) [2]: 62.16% and 79.8%
Population Normal (%) [2]: 100%
Population Pyknosed Nuclei (%) [2]: 25.61% and 31.63%
Population Tubulin-Different-Phenotype (%) [2]: 37.84% and 36.46%
Total Cell Count [2]: 289 and 313
Population Apoptotic (%) [3]: 12.9% and 25%
Population Fragmented Nuclei (%) [3]: 14.37% and 8.2%
Population Healthy Nuclei (%) [3]: 67.82% and 80.87%
Population Hoechst High Intensity Objects (%) [3]: 0%
Population Membrane Permeable-Phenotype (%) [3]: 6.78% and 12.84%
Population Mitochondria Different-Phenotype (%) [3]: 5.08% and 2.7%
Population Mitotic Cells (%) [3]: 87.1% and 75%
Population Normal (%) [3]: 100%
Population Pyknosed Nuclei (%) [3]: 17.82% and 10.93%
Population Tubulin-Different-Phenotype (%) [3]: 34.75% and 50.68%
Total Cell Count [3]: 174 and 183
Population Apoptotic (%) [4]: 40% and 21.83%
Population Fragmented Nuclei (%) [4]: 10% and 5.2%
Population Healthy Nuclei (%) [4]: 49.38% and 59.65%
Population Hoechst High Intensity Objects (%) [4]: 0%
Population Membrane Permeable-Phenotype (%) [4]: 13.29% and 10.37%
Population Mitochondria Different-Phenotype (%) [4]: 2.53% and 0.41%
Population Mitotic Cells (%) [4]: 60% and 78.17%
Population Normal (%) [4]: 100%
Population Pyknosed Nuclei (%) [4]: 40.62% and 35.15%
Population Tubulin-Different-Phenotype (%) [4]: 37.97% and 34.02%
Total Cell Count [4]: 320 and 404
Population Apoptotic (%) [5]: 16.67% and 32.43%
Population Fragmented Nuclei (%) [5]: 16.43% and 12.15%
Population Healthy Nuclei (%) [5]: 60.39% and 67.4%
Population Hoechst High Intensity Objects (%) [5]: 0%
Population Membrane Permeable-Phenotype (%) [5]: 8% and 13.93%
Population Mitochondria Different-Phenotype (%) [5]: 9.6% and 4.92%
Population Mitotic Cells (%) [5]: 83.33% and 67.57%
Population Normal (%) [5]: 100%
Population Pyknosed Nuclei (%) [5]: 23.19% and 20.44%
Population Tubulin-Different-Phenotype (%) [5]: 32% and 47.54%
Total Cell Count [5]: 207 and 181
Population Apoptotic (%) [6]: 46.41% and 43.05%
Population Fragmented Nuclei (%) [6]: 10.67% and 7.39%
Population Healthy Nuclei (%) [6]: 33.6% and 33.77%
Population Hoechst High Intensity Objects (%) [6]: 0%
Population Membrane Permeable-Phenotype (%) [6]: 8.73% and 10.16%
Population Mitochondria Different-Phenotype (%) [6]: 5.56% and 1.56%
Population Mitotic Cells (%) [6]: 53.59% and 56.95%
Population Normal (%) [6]: 100%
Population Pyknosed Nuclei (%) [6]: 55.73% and 58.84%
Population Tubulin-Different-Phenotype (%) [6]: 17.46% and 26.56%
Total Cell Count [6]: 375 and 379

Source: ChEMBL document CHEMBL5724801, “EUbOPEN Chemogenomics Library - Multiplex” (2024)
